# In ChEMBL document CHEMBL4270658, “Synthesis, in vitro and in vivo biological evaluation, COX-1/2 inhibition and molecular docking study of indole-N-acylhydrazone derivatives” (Bioorg Med Chem, 2018):
# Calls of active or inactive are those of the source. The rule behind the calls is not given here.
# Tests used:
# [1] = Cytotoxicity against mouse J774 macrophages after 72 hrs by Alamar Blue assay; format: cell-based
# Splenocyte [2] = experiment: Immunomodulatory activity in BALB/c mouse splenocytes assessed as inhibition of concanavalin A-induced lymphocyte proliferation by measuring [methyl-3H]-thymidine uptake at 50 uM after 48 hrs; format: functional
# Summary of the method: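 BALB/c splenocytes (5×10⁶ cells/well) in DMEM, triplicate, with concanavalin A (2 μg mL⁻¹) ± compound 48 h at 37 °C, 5% CO₂, then 1 μCi [methyl-³H]thymidine for 12 h; inhibition from thymidine uptake relative to control; dexamethasone positive control.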
# Mus musculus [3] = experiment: Antiinflammatory activity in carrageenan-induced Swiss mouse assessed as inhibition of paw edema at 10 mg/kg, po pretreated for 1 hr followed by carrageenan challenge measured after 2 hrs by plethysmometric method; format: functional
# Mus musculus [4] = experiment: Antiinflammatory activity in carrageenan-induced Swiss mouse assessed as inhibition of paw edema at 10 mg/kg, po pretreated for 1 hr followed by carrageenan challenge measured after 6 hrs by plethysmometric method; format: functional
# [5] = target: T1, Prostaglandin G/H synthase 2 (Homo sapiens, UniProt P35354); experiment: Inhibition of recombinant N-terminal His6-tagged human COX-2 expressed in Baculovirus infected Sf21 cells using arachidonic acid as substrate preincubated for 5 mins followed by substrate addition measured after 1 hr; format: cell-based
# T1 sequence (P35354 whole entry): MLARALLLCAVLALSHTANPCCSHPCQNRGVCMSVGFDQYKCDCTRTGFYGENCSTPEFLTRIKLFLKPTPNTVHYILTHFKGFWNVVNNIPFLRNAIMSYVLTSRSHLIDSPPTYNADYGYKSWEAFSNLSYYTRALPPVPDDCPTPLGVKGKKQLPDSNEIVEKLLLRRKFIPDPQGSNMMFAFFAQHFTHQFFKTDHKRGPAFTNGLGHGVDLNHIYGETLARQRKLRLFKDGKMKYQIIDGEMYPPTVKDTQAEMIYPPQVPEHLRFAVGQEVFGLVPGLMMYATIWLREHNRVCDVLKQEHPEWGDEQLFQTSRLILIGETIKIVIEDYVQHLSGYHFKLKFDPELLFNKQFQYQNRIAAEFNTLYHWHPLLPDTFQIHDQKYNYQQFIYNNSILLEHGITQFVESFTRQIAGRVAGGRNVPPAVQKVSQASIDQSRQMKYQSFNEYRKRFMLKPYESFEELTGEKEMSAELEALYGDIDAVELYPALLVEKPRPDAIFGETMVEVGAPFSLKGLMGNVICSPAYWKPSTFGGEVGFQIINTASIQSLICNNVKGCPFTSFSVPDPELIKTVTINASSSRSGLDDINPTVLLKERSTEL
# Mus musculus [6] = experiment: Acute toxicity in Swiss mouse assessed as effect on blood cell levels at 2000 mg/kg, po (reference value: 13.0 +/- 0.9 10^6/mm3); format: organism-based; conditions: in vivo
# Mus musculus [7] = experiment: Acute toxicity in Swiss mouse assessed as effect on mean corpuscular hemoglobin concentration level at 2000 mg/kg, po (reference value: 19.5 +/- 0.94%); format: organism-based; conditions: in vivo
# Splenocyte [8] = experiment: Antiinflammatory activity in BALB/c mouse splenocytes assessed as inhibition of IL-2 level at 11 uM after 24 to 48 hrs by cytometric bead array method; format: functional, cell-based
# Summary of the method: (§1)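 Splenocytes from female BALB/c mice (6–8 weeks) isolated on Ficoll-Paque (1.076 g/mL), viability >98% by trypan blue; cultured with 11 μM compound for 24 and 48 h. Supernatant cytokines measured by cytometric bead array on flow cytometer; two independent experiments in triplicate.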
# Mus musculus [9] = experiment: Acute toxicity in Swiss mouse assessed as effect on hematocrit levels at 2000 mg/kg, po (reference value: 74.7 +/- 6.05%); format: organism-based; conditions: in vivo
# Splenocyte [10] = experiment: Antiinflammatory activity in BALB/c mouse splenocytes assessed as increase of IL-10 level at 11 uM after 24 to 48 hrs by cytometric bead array method; format: functional, cell-based; summary of the method: as §1
# Mus musculus [11] = experiment: Acute toxicity in Swiss mouse assessed as occurence of ptosis at 2000 mg/kg, po after 1 hr; format: organism-based; conditions: in vivo
# Summary of the method: (§2)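 Fixed-dose stepwise procedure following OECD acute oral toxicity guidelines; groups of 3 Swiss Mus musculus mice (20–35 g) dosed orally at 2000 mg kg⁻¹ and observed for clinical signs of pain, suffering and impending death. Test run in duplicate. Animals kept at 22 ± 3 °C, 12 h light/dark, free food and water.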
# [12] = target: T2, Prostaglandin G/H synthase 1 (Ovis aries, UniProt P05979); experiment: Inhibition of ovine COX-1 using arachidonic acid as substrate preincubated for 5 mins followed by substrate addition measured after 1 hr
# T2 sequence (P05979 whole entry): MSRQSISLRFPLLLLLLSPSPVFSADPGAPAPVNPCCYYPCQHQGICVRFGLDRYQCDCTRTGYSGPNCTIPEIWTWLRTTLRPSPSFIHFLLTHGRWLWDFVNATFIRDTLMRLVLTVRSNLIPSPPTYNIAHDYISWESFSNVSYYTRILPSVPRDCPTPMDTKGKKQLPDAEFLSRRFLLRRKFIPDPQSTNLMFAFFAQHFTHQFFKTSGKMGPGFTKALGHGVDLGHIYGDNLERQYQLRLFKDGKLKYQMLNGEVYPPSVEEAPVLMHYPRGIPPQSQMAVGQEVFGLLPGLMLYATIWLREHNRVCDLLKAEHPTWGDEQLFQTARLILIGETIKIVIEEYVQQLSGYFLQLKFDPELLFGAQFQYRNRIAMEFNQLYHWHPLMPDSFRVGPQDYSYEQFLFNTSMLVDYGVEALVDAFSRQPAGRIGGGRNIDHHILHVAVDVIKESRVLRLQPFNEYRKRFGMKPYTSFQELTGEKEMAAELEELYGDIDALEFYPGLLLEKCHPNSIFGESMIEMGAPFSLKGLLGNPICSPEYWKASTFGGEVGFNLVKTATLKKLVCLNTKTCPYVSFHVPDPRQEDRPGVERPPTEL
# Mus musculus [13] = experiment: Acute toxicity in Swiss mouse assessed as occurence of irritability at 2000 mg/kg, po after 1 hr; format: organism-based; conditions: in vivo; summary of the method: as §2
# Mus musculus [14] = experiment: Antiinflammatory activity in carrageenan-induced Swiss mouse assessed as inhibition of paw edema at 60 mg/kg, po pretreated for 1 hr followed by carrageenan challenge measured after 6 hrs by plethysmometric method; format: functional
# Mus musculus [15] = experiment: Acute toxicity in Swiss mouse assessed as mortality at 2000 mg/kg, po; format: organism-based; conditions: in vivo; summary of the method: as §2
# Mus musculus [16] = experiment: Acute toxicity in Swiss mouse assessed as effect on mean corpuscular volume at 2000 mg/kg, po (reference value: 57.3 +/- 3.01 […]); format: organism-based; conditions: in vivo
# Mus musculus [17] = experiment: Acute toxicity in Swiss mouse assessed as effect on leukocyte level at 2000 mg/kg, po (reference value: 10.8 +/- 6.25 10^3/mm3); format: organism-based; conditions: in vivo
# Mus musculus [18] = experiment: Antiinflammatory activity in carrageenan-induced Swiss mouse assessed as inhibition of paw edema at 30 mg/kg, po pretreated for 1 hr followed by carrageenan challenge measured after 1 hr by plethysmometric method; format: functional
# Splenocyte [19] = experiment: Antiinflammatory activity in BALB/c mouse splenocytes assessed as decrease of IL-6 level at 11 uM after 24 hrs by cytometric bead array method; format: functional, cell-based; summary of the method: as §1
# [20] = Selectivity index, ratio of IC50 for ovine COX-1 to IC50 for recombinant N-terminal His6-tagged human COX-2
# Summary of the method: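 COX-1 or COX-2 in 100 mM Tris-HCl pH 8.0 with hematin, compound (in DMSO, 1.5–100 μM) preincubated 5 min at room temperature; started with arachidonic acid plus TMPD, absorbance at 610 nm after 1 h; triplicate; IC50 calculated, selectivity index from COX-1 and COX-2 IC50s.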
# Mus musculus [21] = experiment: Antiinflammatory activity in carrageenan-induced Swiss mouse assessed as inhibition of paw edema at 15 mg/kg, po pretreated for 1 hr followed by carrageenan challenge measured after 6 hrs by plethysmometric method; format: functional
# Mus musculus [22] = experiment: Antiinflammatory activity in carrageenan-induced Swiss mouse assessed as inhibition of paw edema at 60 mg/kg, po pretreated for 1 hr followed by carrageenan challenge measured after 1 hr by plethysmometric method; format: functional
# Splenocyte [23] = experiment: Antiinflammatory activity in BALB/c mouse splenocytes assessed as inhibition of TNFalpha level at 11 uM after 24 to 48 hrs by cytometric bead array method; format: functional, cell-based; summary of the method: as §1
# Mus musculus [24] = experiment: Antiinflammatory activity in carrageenan-induced Swiss mouse assessed as inhibition of paw edema at 30 mg/kg, po pretreated for 1 hr followed by carrageenan challenge measured after 5 hrs by plethysmometric method; format: functional
# Splenocyte [25] = experiment: Antiinflammatory activity in BALB/c mouse splenocytes assessed as inhibition of IFNgamma level at 11 uM after 24 to 48 hrs by cytometric bead array method; format: functional, cell-based; summary of the method: as §1
# Mus musculus [26] = experiment: Acute toxicity in Swiss mouse assessed as effect on hemoglobin levels at 2000 mg/kg, po (reference value: 14.5 +/- 0.6 g/dl); format: organism-based; conditions: in vivo
# Mus musculus [27] = experiment: Acute toxicity in Swiss mouse assessed as effect on mean corpuscular hemoglobin level at 2000 mg/kg, po (reference value: 11.16 +/- 0.53 pg); format: organism-based; conditions: in vivo
# Splenocyte [28] = experiment: Antiinflammatory activity in BALB/c mouse splenocytes assessed as increase of IL-4 level at 11 uM after 24 to 48 hrs by cytometric bead array method; format: functional, cell-based; summary of the method: as §1
# Splenocyte [29] = experiment: Antiinflammatory activity in BALB/c mouse splenocytes assessed as inhibition of IFNgamma-induced nitric oxide production at 11 uM after 24 to 48 hrs by Griess method; format: functional, cell-based
# Mus musculus [30] = experiment: Antiinflammatory activity in carrageenan-induced Swiss mouse assessed as inhibition of paw edema at 30 mg/kg, po pretreated for 1 hr followed by carrageenan challenge measured after 6 hrs by plethysmometric method; format: functional
# Mus musculus [31] = experiment: Antiinflammatory activity in carrageenan-induced Swiss mouse assessed as paw volume at 60 mg/kg, po pretreated for 1 hr followed by carrageenan challenge measured after 1 hr by plethysmometric method (reference value: 59.39 +/- 10.59 […]); format: functional
compound,measurement,setting,value
Cc1ccc2[nH]cc(/C=N/NC(=O)CC#N)c2c1,CC50 at 72 h,[1],200 µM
same,inhibition at 50 µM,Splenocyte [2],15.4%
N#CCC(=O)N/N=C/c1c[nH]c2cccc([N+](=O)[O-])c12,CC50 at 72 h,[1],66 µM
same,inhibition at 50 µM,Splenocyte [2],31%
N#CCC(=O)N/N=C/c1c[nH]c2ccc(Cl)cc12,CC50 at 72 h,[1],76.9 µM
same,inhibition at 50 µM,Splenocyte [2],1.8%
COc1ccc2c(c1)c(CC(=O)O)c(C)n2C(=O)c1ccc(Cl)cc1 [INDOMETHACIN],inhibition in vivo at 10 mg/kg,Mus musculus [3],72.4%
same,inhibition in vivo at 10 mg/kg,Mus musculus [4],84.1%
N#CCC(=O)N/N=C/c1c[nH]c2ccccc12,IC50,[5],1.02 µM
same,Activity,Mus musculus [6],8.1 ×10⁶ /mm3
same,Activity,Mus musculus [7],33.8%
same,inhibition,Splenocyte [8],Active
same,Activity,Mus musculus [9],42.5%
same,Activity,Splenocyte [10],Active
same,Activity,Mus musculus [11],Non-Toxic
same,CC50 at 72 h,[1],150 µM
same,IC50,[12],1.54 µM
same,Activity,Mus musculus [13],Non-Toxic
same,inhibition in vivo at 60 mg/kg,Mus musculus [14],92.5%
same,Activity,Mus musculus [15],Non-Toxic
same,Activity,Mus musculus [16],51.5 fL
same,Activity,Mus musculus [17],3.6 ×10³ /mm3
same,inhibition in vivo at 30 mg/kg,Mus musculus [18],88.9%
same,Activity,Splenocyte [19],inactive
same,inhibition at 50 µM,Splenocyte [2],50.7%
same,Ratio IC50,[20],1.51
same,inhibition in vivo at 15 mg/kg,Mus musculus [21],67%
same,inhibition in vivo at 60 mg/kg,Mus musculus [22],74.3%
same,inhibition,Splenocyte [23],inactive
same,inhibition in vivo at 30 mg/kg,Mus musculus [24],100%
same,inhibition,Splenocyte [25],Active
same,Activity,Mus musculus [26],13.6 g/dL
same,Activity,Mus musculus [27],17.05 pg
same,Activity,Splenocyte [28],Active
same,inhibition,Splenocyte [29],Active
Cc1cccc2c(/C=N/NC(=O)CC#N)c[nH]c12,CC50 at 72 h,[1],146 µM
same,inhibition at 50 µM,Splenocyte [2],52.2%
C[C@@H]1C[C@H]2[C@@H]3CCC4=CC(=O)C=C[C@]4(C)[C@@]3(F)[C@@H](O)C[C@]2(C)[C@@]1(O)C(=O)CO [DEXAMETHASONE],inhibition at 50 µM,Splenocyte [2],74.6%
N#CCC(=O)N/N=C/c1c[nH]c2ncccc12,CC50 at 72 h,[1],107 µM
same,inhibition at 50 µM,Splenocyte [2],52.4%
COc1ccc2[nH]cc(/C=N/NC(=O)CC#N)c2c1,CC50 at 72 h,[1],101 µM
same,inhibition at 50 µM,Splenocyte [2],43.7%
N#CCC(=O)N/N=C/c1c[nH]c2ccc(C#N)cc12,CC50 at 72 h,[1],69.4 µM
same,inhibition at 50 µM,Splenocyte [2],25.7%
N#CCC(=O)N/N=C/c1c[nH]c2ccc(Br)cc12,IC50,[5],0.25 µM
same,Activity,Mus musculus [6],8.4 ×10⁶ /mm3
same,inhibition in vivo at 30 mg/kg,Mus musculus [30],61.8%
same,Activity,Mus musculus [7],32.9%
same,Activity,Mus musculus [9],57.6%
same,Activity,Mus musculus [11],Non-Toxic
same,CC50 at 72 h,[1],144 µM
same,IC50,[12],0.18 µM
same,Activity,Mus musculus [13],Non-Toxic
same,inhibition in vivo at 60 mg/kg,Mus musculus [14],66.3%
same,Activity,Mus musculus [15],Non-Toxic
same,Activity,Mus musculus [16],53.6 fL
same,Activity,Mus musculus [17],5.9 ×10³ /mm3
same,inhibition at 50 µM,Splenocyte [2],62.7%
same,Ratio IC50,[20],0.72
same,Activity,Mus musculus [26],14.1 g/dL
same,Activity,Mus musculus [31],48.33 mL
same,Activity,Mus musculus [27],16.8 pg
N#CCC(=O)N/N=C/c1c[nH]c2c1ccc1ccccc12,CC50 at 72 h,[1],78.5 µM
same,inhibition at 50 µM,Splenocyte [2],1.2%
